According to ChEMBL document CHEMBL2021771, “Synthesis and biological activity of 2-aminothiazoles as novel inhibitors of PGE2 production in cells” (Bioorg Med Chem Lett, 2012):
The source made the active and inactive calls. The calls are words filed in the database; no cut-off is given here.

Legend:
[1] = (§1) Inhibition of IL-1beta-induced PGE2 production in human HCA-7 cells at 1 uM after 72 hrs by EIA; type: functional; conditions: HCA-7, 72 h
How it was run: (§2)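 Screen of HCA-7 cells at 1 μM compound (DMSO) with 10 ng/ml IL-1β in serum-free medium for 72 h, after overnight DMEM/10% FBS culture and 18 h serum starvation. Supernatant PGE2 quantified by EIA, expressed as % reduction of PGE2 level ± SD, n = 3.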

[2] = target: T1, Prostaglandin G/H synthase 2 (Homo sapiens, UniProt P35354); test: Inhibition of COX2 by fluorescence assay
T1 sequence (P35354 whole entry): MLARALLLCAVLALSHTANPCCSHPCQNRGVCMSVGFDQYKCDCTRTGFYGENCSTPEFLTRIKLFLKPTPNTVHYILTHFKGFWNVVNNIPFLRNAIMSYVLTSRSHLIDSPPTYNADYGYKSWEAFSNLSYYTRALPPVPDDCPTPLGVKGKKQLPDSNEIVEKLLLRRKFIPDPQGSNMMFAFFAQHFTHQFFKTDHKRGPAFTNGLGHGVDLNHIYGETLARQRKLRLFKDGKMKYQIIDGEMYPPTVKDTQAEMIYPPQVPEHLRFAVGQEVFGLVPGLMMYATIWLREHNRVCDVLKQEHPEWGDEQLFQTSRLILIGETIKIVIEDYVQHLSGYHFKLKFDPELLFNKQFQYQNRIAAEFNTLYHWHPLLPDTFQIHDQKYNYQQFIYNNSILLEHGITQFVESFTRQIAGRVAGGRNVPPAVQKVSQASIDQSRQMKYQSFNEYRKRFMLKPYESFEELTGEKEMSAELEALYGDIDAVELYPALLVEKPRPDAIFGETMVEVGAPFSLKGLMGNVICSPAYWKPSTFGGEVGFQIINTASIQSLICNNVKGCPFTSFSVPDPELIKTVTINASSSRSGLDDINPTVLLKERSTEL

[3] = target: T2, Prostaglandin G/H synthase 2 (Homo sapiens) (UniProt P35354); conditions: at 5 µM
T2 sequence (whole entry): T1 sequence (P35354 whole entry)

[4] = Inhibition of IL-1beta-induced PGE2 production in human HCA-7 cells after 72 hrs by EIA; type: functional, cell-based; conditions: HCA-7, 72 h
How it was run: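 HCA-7 cells seeded and incubated overnight in DMEM/10% FBS, then serum-starved 18 h. Stimulated with 10 ng/ml IL-1β plus increasing compound concentrations (DMSO) in serum-free medium for 72 h. Supernatant PGE2 measured by EIA.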

HCA-7 = test: as §1; type: functional; how it was run: as §2
[5] = Antitumor activity against human HCA-7 cells xenografted in mouse at 200 mg/kg for 5 days relative to control; type: functional
SW837 = test: Antitumor activity against human SW837 cells xenografted in mouse at 200 mg/kg for 5 days relative to control; type: functional
A549 = test: Antitumor activity against human A549 cells xenografted in mouse at 100 mg/kg for 10 days relative to control; type: functional

Row | IC50 [2] [nM] | inhibition [3] [%] | Structure (SMILES) | inhibition at 1 µM [1] [%] | also measured
1 | 1080 | 84.2 | CN(c1ccc(O)cc1)c1nc(-c2ccc(Cl)cc2)cs1 | 85.8 | 
2 | > 5000 | 43.4 | Fc1ccc(-c2csc(Nc3ccc(Oc4ccccc4)cc3)n2)cc1 | 87.9 | EC50 [4]: 120 nM
3 |  |  | N#Cc1ccc(Nc2nc(-c3ccccc3)c(C(=O)c3ccccc3)s2)cc1 |  | inhibition (HCA-7): inactive
4 | > 5000 |  | Cc1nc(Nc2ccc(Oc3ccccc3)cc2)sc1C(C)O (stereo not given) | 80.4 | EC50 [4]: 90 nM
5 | 920 | 86 | COc1cccc(-c2csc(Nc3ccc4c(c3)OCO4)n2)c1 | 94.4 | 
6 | 410 | 114 | c1ccc(-c2csc(Nc3ccc4c(c3)OCO4)n2)cc1 | 98.2 | 
7 | > 5000 | 38.9 | COc1ccccc1-c1csc(Nc2ccc(Oc3ccccc3)cc2)n1 | 82 | EC50 [4]: 180 nM
8 |  |  | COc1ccc(Nc2nc(-c3ccccc3)c(C(=O)c3ccccc3)s2)cc1 |  | inhibition (HCA-7): inactive
9 |  |  | N#Cc1ccc(Nc2nc(-c3ccc(Cl)cc3)cs2)cc1 | 23.1 | 
10 | > 5000 | 31 | c1ccc(Oc2ccc(Nc3nc(-c4ccccc4)cs3)cc2)cc1 | 79.6 | EC50 [4]: 330 nM
11 |  |  | CC(=O)c1sc(Nc2ccc(C#N)cc2)nc1C | 22.4 | 
12 | 1370 | 66.8 | COc1ccc(Nc2nc(-c3ccc(OC)cc3)cs2)cc1 | 73.6 | 
13 | > 5000 | 40.8 | COc1ccc(-c2csc(Nc3ccc(Oc4ccccc4)cc3)n2)cc1 | 80.4 | EC50 [4]: 240 nM
14 | > 10000 | 32.1 | Clc1ccc(-c2csc(Nc3ccc(Oc4ccccc4)cc3)n2)cc1 | 75.5 | EC50 [4]: 280 nM; T/C [5]: 61%; T/C (SW837): 40%; T/C (A549): 38%
15 |  |  | c1ccc(Oc2ccc(Nc3nc(-c4ccc(C5CCCCC5)cc4)cs3)cc2)cc1 | 41.6 | 
16 |  |  | Clc1ccc(-c2csc(Nc3ccccc3)n2)cc1 | 51 | 
17 | > 5000 | 28.9 | CC(=O)c1sc(Nc2ccc(Oc3ccccc3)cc2)nc1C | 87.9 | 
18 | 840 | 68.8 | Clc1ccc(-c2csc(Nc3ccc4c(c3)OCO4)n2)cc1 | 94.2 | 

Row | IC50 [2] [nM] | inhibition [3] [%] | Structure (SMILES) | inhibition at 1 µM [1] [%] | also measured
19 |  |  | O=C(c1ccccc1)c1sc(Nc2ccc3c(c2)OCO3)nc1-c1ccccc1 |  | inhibition (HCA-7): inactive
20 |  |  | CC(=O)c1sc(Nc2ccccc2)nc1C | 29.9 | 
21 |  |  | Clc1ccc(-c2csc(Nc3cccc4ccccc34)n2)cc1 | 51.4 | 
22 | > 5000 | 40.3 | COc1cccc(-c2csc(Nc3ccc(Oc4ccccc4)cc3)n2)c1 | 88.9 | EC50 [4]: 290 nM
23 | 910 | 84.8 | Clc1ccccc1-c1csc(Nc2ccc3c(c2)OCO3)n1 | 85.9 | 
24 | 910 | 94.4 | COc1ccc(-c2csc(Nc3ccc4c(c3)OCO4)n2)cc1 | 96.2 | 
25 |  |  | c1ccc(Oc2ccc(Nc3nc(-c4ccc5ccccc5c4)cs3)cc2)cc1 | 53.5 | 
26 |  |  | CC(=O)c1sc(Nc2ccc3c(c2)OCO3)nc1C | 25.3 | 
27 | > 5000 | 41.3 | CCc1sc(Nc2ccc(Oc3ccccc3)cc2)nc1C | 87.1 | 
28 | 1390 | 55.1 | COc1cccc(Nc2nc(-c3ccc(Cl)cc3)cs2)c1 | 78.3 | 
29 | > 5000 | 49.3 | CCc1sc(Nc2ccc(OC)cc2)nc1C | 94.4 | EC50 [4]: 320 nM
30 | 1200 | 69.3 | COc1ccc(Nc2nc(-c3ccc(C)c(C)c3)cs2)cc1 | 73.9 | 
31 | 810 | 73.1 | COc1ccc(-c2csc(Nc3ccc(C)cc3)n2)cc1 | 91.5 | 
32 | 930 | 91.3 | COc1ccccc1-c1csc(Nc2ccc3c(c2)OCO3)n1 | 89 | 
33 | > 5000 | 12 | COc1ccc(Nc2nc(-c3ccc(Cl)cc3)c(C)s2)cc1 | 89.3 | 
34 |  |  | COc1ccc(Nc2nc(C)c(C(C)=O)s2)cc1 | 58.5 | 
35 |  |  | O=C(c1ccccc1)c1sc(Nc2ccc(Oc3ccccc3)cc2)nc1-c1ccccc1 | 42 | 
36 |  |  | COc1ccc(Nc2nc(-c3ccc(C)cc3)cs2)cc1 | 37.3 | 
